The results in this text go back to ChEMBL document CHEMBL3286367, “Synthesis of new class of spirocarbocycle derivatives by multicomponent domino reaction and their evaluation for antimicrobial, anticancer activity and molecular docking studies” (2014).

Test [1] relates to Staphylococcus epidermidis. In words: Antimicrobial activity against Staphylococcus epidermidis MTCC 3615 assessed as zone of inhibition at 1 mg/disc after 24 hrs incubation by disc diffusion assay. It is filed as functional. The essentials: (§1)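 Inocula grown in Mueller Hinton broth for 24 h at 37 °C and swabbed onto Mueller Hinton agar. Discs carried 1 mg compound each and stood 30 min at room temperature before 24 h incubation at 37 °C. Solvent as negative control. Inhibition zones recorded in mm; experiment done twice.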

Test [2] has as its system Staphylococcus aureus. In words: Antimicrobial activity against Staphylococcus aureus MTCC 96 assessed as zone of inhibition at 1 mg/disc after 24 hrs incubation by disc diffusion assay. It is filed as functional. In short, it runs like this: as §1
In general terms: Agar diffusion results depend on both activity and mobility in agar.

Test [3] concerns Staphylococcus aureus. Nature of the test: Antimicrobial activity against methicillin-resistant Staphylococcus aureus assessed as zone of inhibition at 1 mg/disc after 24 hrs incubation by disc diffusion assay. Format: functional. The essentials: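 Inoculum grown in Mueller Hinton broth 24 h at 37°C, swabbed onto Mueller Hinton agar and dried 10 min. Discs loaded at 1 mg/disc, then 30 min at room temperature for diffusion. Plates incubated 24 h at 37°C. Solvent negative control; streptomycin positive control. Zone of inhibition read in mm; experiment done twice.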

The subject of test [4] is Micrococcus luteus. In words: Antimicrobial activity against Micrococcus luteus MTCC 106 assessed as zone of inhibition at 1 mg/disc after 24 hrs incubation by disc diffusion assay. Format: functional. In short, it runs like this: as §1
Test [5] deals with Klebsiella aerogenes. Nature of the test: Antimicrobial activity against Enterobacter aerogenes MTCC 111 assessed as zone of inhibition at 1 mg/disc after 24 hrs incubation by disc diffusion assay. Format: functional. In short, it runs like this:
as §1

Test [6] relates to Salmonella typhimurium. Nature of the test: Antimicrobial activity against Salmonella typhimurium MTCC 1251 assessed as zone of inhibition at 1 mg/disc after 24 hrs incubation by disc diffusion assay. Format: functional, Salmonella enterica subsp. enterica serovar Typhimurium. Conditions: for inhibition: Salmonella enterica subsp. enterica serovar Typhimurium. The essentials: as §1

Test [7] relates to Klebsiella pneumoniae. Nature of the test: Antimicrobial activity against Klebsiella pneumonia MTCC 109 assessed as zone of inhibition at 1 mg/disc after 24 hrs incubation by disc diffusion assay. Format: functional. In short, it runs like this:
as §1

Test [8] has as its system Proteus vulgaris. Nature of the test: Antimicrobial activity against Proteus vulgaris MTCC 1771 assessed as zone of inhibition at 1 mg/disc after 24 hrs incubation by disc diffusion assay. Format: functional. The essentials: as §1
Test [9] concerns Shigella flexneri. Nature of the test: Antimicrobial activity against Shigella flexneri MTCC 1457 assessed as zone of inhibition at 1 mg/disc after 24 hrs incubation by disc diffusion assay. Format: functional. The essentials: as §1
For another test, the system named is Candida albicans. Nature of the test: Antifungal activity against Candida albicans MTCC 227 assessed as zone of inhibition at 1 mg/disc after 48 hrs incubation by disc diffusion assay. Format: functional. The essentials:
(§2)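 Disc diffusion on Mueller Hinton agar with swabbed cultures, 1 mg compound per disc. Discs stood 30 min at room temperature for diffusion, then plates incubated 48 h at 28 °C. Solvent as negative control. Yeast pre-grown in Sabouraud dextrose broth at 28 °C for 48-72 h; filamentous fungal spores came from SDA slants grown 10 days at 28 °C. Zone diameters in mm; run twice.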

A further test has as its system Malassezia pachydermatis. Nature of the test: Antifungal activity against Malassezia pachydermatis assessed as zone of inhibition at 1 mg/disc after 48 hrs incubation by disc diffusion assay. It is filed as functional. In short, it runs like this: as §2
In test [10] the test system is Staphylococcus aureus. Nature of the test: Antimicrobial activity against Staphylococcus aureus MTCC 96 assessed as absence of visible growth after 48 to 72 hrs. It is filed as functional.
Test [11] relates to Staphylococcus aureus. Nature of the test: Antimicrobial activity against methicillin-resistant Staphylococcus aureus assessed as absence of visible growth after 48 to 72 hrs. It is filed as functional. The essentials: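 Broth two-fold serial dilution in 96-well plates, 1000 to 7.81 µg/mL, compound dissolved in DMSO (2%). Inoculum grown in Mueller Hinton broth 24 h at 37°C. Streptomycin positive control. 5 µl of tested broth plated on MHA; MIC is the lowest concentration inhibiting visible growth on agar.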

Test [12] has as its system Micrococcus luteus. Nature of the test: Antimicrobial activity against Micrococcus luteus MTCC 106 assessed as absence of visible growth after 48 to 72 hrs. It is filed as functional.
Test [13] deals with Klebsiella aerogenes. Nature of the test: Antimicrobial activity against Enterobacter aerogenes MTCC 111 assessed as absence of visible growth after 48 to 72 hrs. Format: functional.
Test [14] has as its system Salmonella typhimurium. Nature of the test: Antimicrobial activity against Salmonella typhimurium MTCC 1251 assessed as absence of visible growth after 48 to 72 hrs. Format: functional, Salmonella enterica subsp. enterica serovar Typhimurium. Conditions: Salmonella enterica.
Test [15] relates to Proteus vulgaris. Nature of the test: Antimicrobial activity against Proteus vulgaris MTCC 1771 assessed as absence of visible growth after 48 to 72 hrs. It is filed as functional.
Test [16] relates to Shigella flexneri. In words: Antimicrobial activity against Shigella flexneri MTCC 1457 assessed as absence of visible growth after 24 hrs.
Test [17] has as its system Klebsiella pneumoniae. Nature of the test: Antimicrobial activity against Klebsiella pneumonia MTCC 109 assessed as absence of visible growth after 24 hrs.
Test [18] relates to Staphylococcus epidermidis. In words: Antimicrobial activity against Staphylococcus epidermidis MTCC 3615 assessed as absence of visible growth after 24 hrs.

As a reminder, the MIC is the smallest concentration in the dilution series that meets the test's criterion for growth inhibition.

Molecules are shown by their SMILES. In brackets after ≈: the same amount, converted by molar mass. Activity calls are given as the source filed them.

Take `COc1ccc([C@H]2[C@@H]3CCCC=C3C(C#N)=C(N)[C@]23C(=O)Nc2ccccc23)cc1`: the “inhibition zone (IZ)” value in test [1] amounted to 9 mm; in the test on Staphylococcus aureus [2] it was 10 mm; in the test with Staphylococcus aureus [3] it was 11 mm; in the test on Micrococcus luteus [4], 8 mm; in the test with Klebsiella aerogenes [5], 10 mm; in the test with Salmonella typhimurium [6], 8 mm. For the same molecule, the “inhibition zone (IZ)” value in the test on Klebsiella pneumoniae [7] amounted to 9 mm; in the test with Shigella flexneri [9], 8 mm; in the test with Candida albicans it was 10 mm; in the test on Malassezia pachydermatis, 13 mm. Further, the inhibition entry in the test on Proteus vulgaris [8] was “inactive”.

Turning to `N#CC1=C(N)[C@]2(C(=O)Nc3ccccc32)[C@@H](c2ccoc2)[C@@H]2CCCC=C12`, the inhibition result (in [1]; with Staphylococcus aureus [2]; in the test on Klebsiella aerogenes [5]; in the test with Salmonella typhimurium [6]; in the test on Klebsiella pneumoniae [7]; with Proteus vulgaris [8]) was “inactive” in each case. The inhibition entry with Shigella flexneri [9], in the test with Candida albicans and with Malassezia pachydermatis was “inactive” throughout. The “inhibition zone (IZ)” value turned out to be 10 mm in the test with Staphylococcus aureus [3] and 8 mm in the test with Micrococcus luteus [4].

Take `COc1ccc([C@H]2[C@@H]3CCCC=C3C(C#N)=C(N)C23C(=O)c2ccccc2C3=O)cc1` (relative stereo): the “inhibition zone (IZ)” value in [1] worked out at 12 mm; in the test on Staphylococcus aureus [2] it was 11 mm; with Micrococcus luteus [4] it was 11 mm; in the test with Klebsiella aerogenes [5], 10 mm; in the test on Klebsiella pneumoniae [7], 10 mm; in the test on Malassezia pachydermatis, 10 mm. For the same molecule, the inhibition result in the test on Staphylococcus aureus [3], with Salmonella typhimurium [6], with Proteus vulgaris [8], in the test on Shigella flexneri [9] and with Candida albicans was “inactive” throughout.

With `N#CC1=C(N)C2(C(=O)c3ccccc3C2=O)[C@@H](c2ccc(Cl)cc2)[C@@H]2CCCC=C12` (relative stereo), the “inhibition zone (IZ)” value is recorded as 8 mm in test [1]; 9 mm with Staphylococcus aureus [2]; 13 mm in the test with Staphylococcus aureus [3]; 13 mm with Klebsiella aerogenes [5]; 10 mm in the test on Salmonella typhimurium [6]; 8 mm in the test on Shigella flexneri [9]. Further, the inhibition result in the test on Micrococcus luteus [4], in the test on Klebsiella pneumoniae [7], with Proteus vulgaris [8], in the test with Candida albicans and in the test on Malassezia pachydermatis was “inactive” throughout.

On to `N#CC1=C(N)[C@]2(C(=O)Nc3ccccc32)[C@@H](c2ccccc2F)[C@@H]2CCCC=C12` (mixture of isomers), for which the “inhibition zone (IZ)” value in test [1] came to 13 mm; in the test with Staphylococcus aureus [2] it was 17 mm; with Staphylococcus aureus [3], 12 mm; in the test with Micrococcus luteus [4] it was 10 mm; with Klebsiella aerogenes [5], 14 mm; with Salmonella typhimurium [6], 11 mm. The “inhibition zone (IZ)” value in the test on Klebsiella pneumoniae [7] was determined as 10 mm; in the test on Proteus vulgaris [8] it was 8 mm; in the test with Shigella flexneri [9], 9 mm; with Candida albicans it was 10 mm. In the test with Malassezia pachydermatis, the inhibition entry was “inactive”. Besides, the MIC in the test on Staphylococcus aureus [10] turned out to be 125 µg/mL; in the test with Staphylococcus aureus [11], 250 µg/mL; with Micrococcus luteus [12], 250 µg/mL; with Klebsiella aerogenes [13], 250 µg/mL; in the test on Salmonella typhimurium [14], 250 µg/mL; with Proteus vulgaris [15], 1000 µg/mL. The MIC with Shigella flexneri [16] was 1000 µg/mL; in the test on Klebsiella pneumoniae [17], 500 µg/mL; in [18], 250 µg/mL.

Turning to `Cc1ccc([C@H]2[C@@H]3CCCC=C3C(C#N)=C(N)C23C(=O)CCCC3=O)cc1` (relative stereo), the inhibition entry (in test [1]; in the test on Staphylococcus aureus [2]; with Staphylococcus aureus [3]; with Micrococcus luteus [4]; with Klebsiella aerogenes [5]; in the test on Salmonella typhimurium [6]) was “inactive” throughout. The inhibition result with Shigella flexneri [9], in the test on Candida albicans and in the test with Malassezia pachydermatis was “inactive” each time. For the same molecule, the entries for the “inhibition zone (IZ)” value with Klebsiella pneumoniae [7] and in the test with Proteus vulgaris [8] were 10 mm and 9 mm, respectively.

In the case of `COc1ccc([C@H]2[C@@H]3CCC=C3C(C#N)=C(N)C23C(=O)c2ccccc2C3=O)cc1` (relative stereo), the inhibition result (in test [1]; with Staphylococcus aureus [2]; in the test on Klebsiella aerogenes [5]; in the test on Salmonella typhimurium [6]; in the test with Proteus vulgaris [8]; in the test on Shigella flexneri [9]) was “inactive” in each case. Besides, the inhibition result with Candida albicans and in the test with Malassezia pachydermatis was “inactive” throughout. Further, the “inhibition zone (IZ)” value in the test on Staphylococcus aureus [3] was found to be 10 mm; in the test with Micrococcus luteus [4], 8 mm; in the test with Klebsiella pneumoniae [7], 11 mm.

In the case of `Cc1ccc([C@H]2[C@@H]3CCCC=C3C(C#N)=C(N)[C@]23C(=O)Nc2ccccc23)cc1`, the “inhibition zone (IZ)” value in test [1] was found to be 12 mm; in the test on Staphylococcus aureus [2], 11 mm; in the test on Staphylococcus aureus [3] it was 9 mm; in the test on Micrococcus luteus [4], 8 mm; in the test on Klebsiella aerogenes [5], 13 mm; in the test on Salmonella typhimurium [6], 9 mm. The “inhibition zone (IZ)” value was 10 mm in the test with Klebsiella pneumoniae [7]; 12 mm in the test with Proteus vulgaris [8]; 9 mm in the test on Shigella flexneri [9]; 8 mm in the test on Candida albicans; 10 mm with Malassezia pachydermatis. The MIC in the test with Staphylococcus aureus [10] came to 250 µg/mL (≈ 655 µM); with Staphylococcus aureus [11] it was 1000 µg/mL (≈ 2620 µM); with Micrococcus luteus [12], 1000 µg/mL (≈ 2620 µM); with Klebsiella aerogenes [13] it was 250 µg/mL (≈ 655 µM); in the test with Salmonella typhimurium [14], 1000 µg/mL (≈ 2620 µM); with Proteus vulgaris [15], 250 µg/mL (≈ 655 µM). The MIC came to 1000 µg/mL (≈ 2620 µM) with Shigella flexneri [16], 500 µg/mL (≈ 1310 µM) in the test on Klebsiella pneumoniae [17] and 250 µg/mL (≈ 655 µM) in test [18].

For `N#CC1=C(N)C2(C(=O)c3ccccc3C2=O)[C@@H](c2ccc(Br)cc2)[C@@H]2CCCC=C12` (relative stereo), the inhibition result (in test [1]; with Micrococcus luteus [4]; in the test with Klebsiella aerogenes [5]; in the test on Proteus vulgaris [8]; in the test on Shigella flexneri [9]; in the test with Malassezia pachydermatis) was “inactive” in each case. Further, the “inhibition zone (IZ)” value came out at 14 mm with Staphylococcus aureus [2]; 13 mm with Staphylococcus aureus [3]; 12 mm in the test on Salmonella typhimurium [6]; 10 mm in the test with Klebsiella pneumoniae [7]; 10 mm in the test on Candida albicans.

On to `CC(=O)N1CCN(c2ccc(OCC3COC(Cn4ccnc4)(c4ccc(Cl)cc4Cl)O3)cc2)CC1` (racemic) [KETOCONAZOLE], for which the entries for the “inhibition zone (IZ)” value in the test with Candida albicans and in the test with Malassezia pachydermatis were 28 mm and 26 mm, respectively.

Regarding `N#CC1=C(N)[C@]2(C(=O)Nc3ccccc32)[C@@H](c2ccccn2)[C@@H]2CCCC=C12`, the “inhibition zone (IZ)” value in test [1] stood at 9 mm; in the test on Klebsiella aerogenes [5] it was 8 mm; in the test on Salmonella typhimurium [6], 11 mm; with Proteus vulgaris [8], 10 mm; in the test with Candida albicans, 12 mm; in the test on Malassezia pachydermatis, 11 mm. Besides, the inhibition entry in the test with Staphylococcus aureus [2], in the test with Staphylococcus aureus [3], in the test on Micrococcus luteus [4], in the test on Klebsiella pneumoniae [7] and with Shigella flexneri [9] was “inactive” each time.
